Our source for the viability, differential viability (reversal) and inhibition values is PubChem BioAssay.

One may read the viability as a read-out of living cells in per cent, often relative to untreated cells. Broadly, the inhibition is the relative decrease from the control value, in per cent.

Calls of active or inactive are those of the source. Cut-off read from the data, not from the text of the source, unless noted: active = inhibition above about 30%; inactive = the rest.

Assay [1] is described as follows: HUVEC growth inhibition – cell-based, human, primary screen (AID 575;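 active = viability at or below 30% in both replicate assays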;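 note: 100% = median of untreated cell wells with 0.1% DMSO on each plate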). The following applies: HUVEC proliferation, CellTiter-Glo luminescence, 72 h; at 10 µM; stronger effect = lower value. Put shortly:
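Assay system: Primary human umbilical vein endothelial cells | Quantity: 1250 cells per well | Medium: Supplemented EBM, 2% fetal bovine serum | Detection: CellTiter-Glo luminescence measuring cellular ATP | Read-out: % viability vs DMSO wells | Plate: Collagen-coated 384-well format | Times: 72 h exposure, 37 °C, 5% CO2, 30 min RT equilibration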
(In general: Cellular ATP, detected with luciferase, serves as a proxy for viable cell number.)

Assay [2] in a line: H69AR cell proliferation blockers – human, duplicate replicates, primary screen (AID 580;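 active = viability at or under a set limit in both replicates, limit being median viability minus 3 SD, cut at about 48% in these data, passing the limit was not always enough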;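 note: 100% = mean luminescence of untreated wells and 0% = no signal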). To be noted: H69AR lung tumor cells viability, ATP luminescence, 72 h; at 10 µM; stronger effect = lower value.
Assay [3] in a line: MRP1 drug-resistance reversers in H69AR cells – cell-based, doxorubicin co-treatment, pilot screen (AID 601;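 active = viability loss from added drug above about 55%, and viability with drug at most 40%, in both replicates, limit read from the data, passing the limit was not always enough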). To be noted: CellTiter-Glo, 72 h, at 10 µM; for differential viability (reversal): stronger effect = higher value.
A short description of assay [4]: yeast transport mutant growth inhibition pilot in 384-well plates, post-Golgi transport modulator project (AID 636; in the data active = inhibition above about 31%). The following applies: absorbance 615 nm, about 18 h, stronger effect = higher value.
The nature of assay [5]: growth suppression of yeast trafficking mutant, preliminary HTS, modulators of trafficking downstream of Golgi apparatus project, 1536-format plate, OD 615 nm (AID 637). To be noted: yeast transport mutant growth, absorbance 615 nm, 18 h; stronger effect = higher value.
The mark [6] stands for this setting: H69AR cells + 2 uM doxorubicin, measured here: viability with 2 uM doxorubicin, stronger effect = lower value.
Setting [7] is: H69AR cells, compound alone cytotoxicity.

On to `Cn1cnc2c1c(=O)n(Cc1cccc(Br)c1)c(=O)n2C`, for which the viability in assay [1] is 90.3% (inactive); in assay [2] it was 86.9% (inactive); in assay [3] (setting [6]), 82.6%; in assay [3] (setting [7]), 86.9%. Further, the differential viability (reversal) in assay [3] (H69AR cells + 2 uM doxorubicin) is 4.32% (inactive). For the same molecule, the results for the inhibition in assay [4] and in assay [5] were -4% (inactive) and 5.24% (inactive), respectively.

In the case of `COc1cc(CN2CCC(C(=O)NC3CCCC3)CC2)ccc1O`, the viability in assay [1] was 109% (inactive); in assay [2], 94.7% (inactive); in assay [3] (setting [6]) it was 85.2%; in assay [3] (setting [7]), 94.7%. Further, the differential viability (reversal) in assay [3] (H69AR cells + 2 uM doxorubicin) is 9.49% (inactive). For the same molecule, the results for the inhibition in assay [4] and in assay [5] were -4% (inactive) and 0.79% (inactive), respectively.

Turning to `Cc1cc(NC(=O)C2CCCC2)nc2c1c(=O)oc1ccccc12`, the viability in assay [1] was 60.3% (inactive); in assay [2], 62.8% (inactive); in assay [3] (setting [6]), 87.8%; in assay [3] (setting [7]) it was 62.8%. For the same molecule, the differential viability (reversal) in assay [3] (H69AR cells + 2 uM doxorubicin) was -24.9% (inactive). The inhibition in assay [4] was -5.45% (inactive); in assay [5], 3.49% (inactive).

`Nc1nnc(Cc2ccc(Cl)cc2)s1`: the viability in assay [1] is 115% (inactive); in assay [2], 102% (inactive); in assay [3] (setting [6]) it was 86.3%; in assay [3] (setting [7]), 102%. Moreover, the differential viability (reversal) in assay [3] (H69AR cells + 2 uM doxorubicin) was 15.6% (inactive). The inhibition is -6.18% (inactive) in assay [4] and 3.49% (inactive) in assay [5].

In the case of `CC(C)c1ccc(NC(=O)C2CC(=O)N(C(C)C)C2)cc1` (stereo not drawn), the viability in assay [1] is 89.2% (inactive); in assay [2], 90.8% (inactive); in assay [3] (setting [6]), 87.3%; in assay [3] (setting [7]), 90.8%. For the same molecule, the differential viability (reversal) in assay [3] (H69AR cells + 2 uM doxorubicin) was 3.6% (inactive). Moreover, the inhibition in assay [4] was -2.34% (inactive); in assay [5], -2.86% (inactive).

With `Cc1ccc(N2CCN(C(=O)c3ccccc3)CC2)c(C)c1`, the viability in assay [1] was 114% (inactive); in assay [2], 91.1% (inactive); in assay [3] (setting [6]) it was 84.4%; in assay [3] (setting [7]) it was 91.1%. The differential viability (reversal) in assay [3] (H69AR cells + 2 uM doxorubicin) is 6.71% (inactive). Also, the figures for the inhibition in assay [4] and in assay [5] were -7.33% (inactive) and 5.4% (inactive), respectively.

`CS(=O)(=O)N(CC(=O)NC1CC1)c1cccc(F)c1`: the viability in assay [1] is 86.5% (inactive); in assay [2], 90% (inactive); in assay [3] (setting [6]) it was 84.1%; in assay [3] (setting [7]) it was 90%. The differential viability (reversal) in assay [3] (H69AR cells + 2 uM doxorubicin) is 5.87% (inactive). Further, the inhibition is -5.19% (inactive) in assay [4] and 0% (inactive) in assay [5].

Consider `CCCn1c(SCC(=O)Nc2ccccc2C(=O)OCC)nc2c1c(=O)n(C)c(=O)n2C`, for which the viability was 102% (inactive) in assay [1], 95.7% (inactive) in assay [2], 93.1% in assay [3] (setting [6]) and 95.7% in assay [3] (setting [7]). Further, in assay [3] (H69AR cells + 2 uM doxorubicin), the differential viability (reversal) was 2.55% (inactive). In addition, the inhibition was -8% (inactive) in assay [4] and -3.02% (inactive) in assay [5].

Consider `O=C(Cc1ccccc1)Nc1nnc(-c2cccs2)s1`, for which the viability is 96.8% (inactive) in assay [1], 61.1% (inactive) in assay [2], 67.1% in assay [3] (setting [6]) and 61.1% in assay [3] (setting [7]). The differential viability (reversal) in assay [3] (H69AR cells + 2 uM doxorubicin) was -6.04% (inactive). Moreover, the values for the inhibition in assay [4] and in assay [5] were -2.99% (inactive) and 3.02% (inactive), respectively.

Turning to `Cc1noc(C)c1COc1cccc(C(=O)Oc2ccc3c(c2)OCO3)c1`, the viability in assay [1] is 88.8% (inactive); in assay [2], 79.5% (inactive); in assay [3] (setting [6]), 84.5%; in assay [3] (setting [7]), 79.5%. In assay [3] (H69AR cells + 2 uM doxorubicin), the differential viability (reversal) is -5.05% (inactive). The inhibition is -4.81% (inactive) in assay [4] and 1.75% (inactive) in assay [5].

On to `COCCn1cc(C(=O)NCCCN2CCC(C)CC2)c2c3ccccc3n(C)c2c1=O`, for which the viability was 90.7% (inactive) in assay [1], 88.8% (inactive) in assay [2], 86.2% in assay [3] (setting [6]) and 88.8% in assay [3] (setting [7]). Further, the differential viability (reversal) in assay [3] (H69AR cells + 2 uM doxorubicin) was 2.62% (inactive). For the same molecule, the values for the inhibition in assay [4] and in assay [5] were -5.97% (inactive) and 1.11% (inactive), respectively.

`COc1cccc(-c2cc(C(F)(F)F)n3nc(N)nc3n2)c1`: the viability in assay [1] was 92.3% (inactive); in assay [2], 88.9% (inactive); in assay [3] (setting [6]), 91.6%; in assay [3] (setting [7]) it was 88.9%. The differential viability (reversal) in assay [3] (H69AR cells + 2 uM doxorubicin) was -2.71% (inactive). In addition, the inhibition in assay [4] is -0.53% (inactive); in assay [5] it was 10.3% (inactive).

Turning to `Cc1noc(C)c1C(=O)Nc1sc(C)c(C)c1C#N`, the viability in assay [1] is 105% (inactive); in assay [2], 95.5% (inactive); in assay [3] (setting [6]), 75.2%; in assay [3] (setting [7]), 95.5%. The differential viability (reversal) in assay [3] (H69AR cells + 2 uM doxorubicin) is 20.3% (inactive). For the same molecule, the inhibition was -1.97% (inactive) in assay [4] and 2.86% (inactive) in assay [5].

For `O=C(CSc1nnc(-c2ccncc2)o1)Oc1ccccc1`, the viability in assay [1] was 101% (inactive); in assay [2], 102% (inactive); in assay [3] (setting [6]), 85.9%; in assay [3] (setting [7]), 102%. Also, the differential viability (reversal) in assay [3] (H69AR cells + 2 uM doxorubicin) was 15.9% (inactive). Also, the inhibition in assay [4] was -6.4% (inactive); in assay [5] it was 3.02% (inactive).

In the case of `O=C(Nc1nnc(CCN2CCCCC2)s1)C1CCCCC1`, the viability in assay [1] was 93.4% (inactive); in assay [2], 91.9% (inactive); in assay [3] (setting [6]), 84.7%; in assay [3] (setting [7]), 91.9%. In addition, the differential viability (reversal) in assay [3] (H69AR cells + 2 uM doxorubicin) is 7.11% (inactive). Also, the inhibition was -5.73% (inactive) in assay [4] and 4.76% (inactive) in assay [5].

For `O=C(CSc1nc2c(sc3ccccc32)c(=O)n1Cc1ccco1)NCC1CCCO1` (stereo not drawn), the viability is 78.8% (inactive) in assay [1], 81.2% (inactive) in assay [2], 85.8% in assay [3] (setting [6]) and 81.2% in assay [3] (setting [7]). Besides, in assay [3] (H69AR cells + 2 uM doxorubicin), the differential viability (reversal) is -4.63% (inactive). In addition, the inhibition in assay [4] was -1.17% (inactive); in assay [5] it was 5.71% (inactive).

Take `S=c1[nH]c2ccc(Cl)cc2[nH]1`: the viability in assay [1] is 67.4% (inactive); in assay [2], 84.9% (inactive); in assay [3] (setting [6]), 78.7%; in assay [3] (setting [7]), 84.9%. Also, in assay [3] (H69AR cells + 2 uM doxorubicin), the differential viability (reversal) is 6.16% (inactive). Moreover, the inhibition was -3.42% (inactive) in assay [4] and 6.35% (inactive) in assay [5].

With `COc1ccc(OC)c(-c2nc3c(C)n[nH]c(=O)c3[nH]2)c1`, the viability in assay [1] was 79.1% (inactive); in assay [2], 69.5% (inactive); in assay [3] (setting [6]), 90.7%; in assay [3] (setting [7]), 69.5%. Also, the differential viability (reversal) in assay [3] (H69AR cells + 2 uM doxorubicin) is -21.3% (inactive). The inhibition in assay [4] was -6.13% (inactive); in assay [5], -0.95% (inactive).

On to `CCSC1=C(C#N)C(c2cccc(OC)c2)CC(=O)N1` (stereo not drawn), for which the viability is 85.5% (inactive) in assay [1], 101% (inactive) in assay [2], 92.6% in assay [3] (setting [6]) and 101% in assay [3] (setting [7]). In assay [3] (H69AR cells + 2 uM doxorubicin), the differential viability (reversal) is 8.71% (inactive). The inhibition in assay [4] was 0.53% (inactive); in assay [5], -1.9% (inactive).
